ChEMBL document CHEMBL1821705 (J Med Chem, 2011)
Blank lines part the entries; values can stand above or below the molecule they belong to.

Legend:
[1] = molecular target: Mast/stem cell growth factor receptor Kit (Homo sapiens, UniProt P10721); experiment: Inhibition of KIT activity by TR-FRET assay
[2] = molecular target: Vascular endothelial growth factor receptor 2 (Homo sapiens, UniProt P35968); experiment: Inhibition of KDR activity by TR-FRET assay
[3] = Clearance in human liver microsome at 1 uM after 30 mins by LC/MS analysis in the presence of NADPH; assay type: ADME; settings: liver microsomes
Method in brief: (§1)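 Compound at 1 μM incubated with human or mouse liver microsomes (0.5 mg protein/mL) in 50 mM phosphate buffer pH 7.4 with 1 mM NADPH, 37 °C, 30 min. Stopped with acetonitrile, centrifuged. Remaining compound in the supernatant quantified by LC/MS.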

KARPAS-299 [4] = experiment: cells; settings: Homo sapiens, KARPAS-299, 96 h
[5] = molecular target: Hepatocyte growth factor receptor (Homo sapiens, UniProt P08581); experiment: Inhibition of MET activity by TR-FRET assay
[6] = Clearance in mouse liver microsome at 1 uM after 30 mins by LC/MS analysis in the presence of NADPH; assay type: ADME; settings: liver microsomes; method in brief: as §1
[7] = molecular target: ALK tyrosine kinase receptor (Homo sapiens, UniProt Q9UM73)
ALK tyrosine kinase receptor, sequence (Q9UM73 whole entry): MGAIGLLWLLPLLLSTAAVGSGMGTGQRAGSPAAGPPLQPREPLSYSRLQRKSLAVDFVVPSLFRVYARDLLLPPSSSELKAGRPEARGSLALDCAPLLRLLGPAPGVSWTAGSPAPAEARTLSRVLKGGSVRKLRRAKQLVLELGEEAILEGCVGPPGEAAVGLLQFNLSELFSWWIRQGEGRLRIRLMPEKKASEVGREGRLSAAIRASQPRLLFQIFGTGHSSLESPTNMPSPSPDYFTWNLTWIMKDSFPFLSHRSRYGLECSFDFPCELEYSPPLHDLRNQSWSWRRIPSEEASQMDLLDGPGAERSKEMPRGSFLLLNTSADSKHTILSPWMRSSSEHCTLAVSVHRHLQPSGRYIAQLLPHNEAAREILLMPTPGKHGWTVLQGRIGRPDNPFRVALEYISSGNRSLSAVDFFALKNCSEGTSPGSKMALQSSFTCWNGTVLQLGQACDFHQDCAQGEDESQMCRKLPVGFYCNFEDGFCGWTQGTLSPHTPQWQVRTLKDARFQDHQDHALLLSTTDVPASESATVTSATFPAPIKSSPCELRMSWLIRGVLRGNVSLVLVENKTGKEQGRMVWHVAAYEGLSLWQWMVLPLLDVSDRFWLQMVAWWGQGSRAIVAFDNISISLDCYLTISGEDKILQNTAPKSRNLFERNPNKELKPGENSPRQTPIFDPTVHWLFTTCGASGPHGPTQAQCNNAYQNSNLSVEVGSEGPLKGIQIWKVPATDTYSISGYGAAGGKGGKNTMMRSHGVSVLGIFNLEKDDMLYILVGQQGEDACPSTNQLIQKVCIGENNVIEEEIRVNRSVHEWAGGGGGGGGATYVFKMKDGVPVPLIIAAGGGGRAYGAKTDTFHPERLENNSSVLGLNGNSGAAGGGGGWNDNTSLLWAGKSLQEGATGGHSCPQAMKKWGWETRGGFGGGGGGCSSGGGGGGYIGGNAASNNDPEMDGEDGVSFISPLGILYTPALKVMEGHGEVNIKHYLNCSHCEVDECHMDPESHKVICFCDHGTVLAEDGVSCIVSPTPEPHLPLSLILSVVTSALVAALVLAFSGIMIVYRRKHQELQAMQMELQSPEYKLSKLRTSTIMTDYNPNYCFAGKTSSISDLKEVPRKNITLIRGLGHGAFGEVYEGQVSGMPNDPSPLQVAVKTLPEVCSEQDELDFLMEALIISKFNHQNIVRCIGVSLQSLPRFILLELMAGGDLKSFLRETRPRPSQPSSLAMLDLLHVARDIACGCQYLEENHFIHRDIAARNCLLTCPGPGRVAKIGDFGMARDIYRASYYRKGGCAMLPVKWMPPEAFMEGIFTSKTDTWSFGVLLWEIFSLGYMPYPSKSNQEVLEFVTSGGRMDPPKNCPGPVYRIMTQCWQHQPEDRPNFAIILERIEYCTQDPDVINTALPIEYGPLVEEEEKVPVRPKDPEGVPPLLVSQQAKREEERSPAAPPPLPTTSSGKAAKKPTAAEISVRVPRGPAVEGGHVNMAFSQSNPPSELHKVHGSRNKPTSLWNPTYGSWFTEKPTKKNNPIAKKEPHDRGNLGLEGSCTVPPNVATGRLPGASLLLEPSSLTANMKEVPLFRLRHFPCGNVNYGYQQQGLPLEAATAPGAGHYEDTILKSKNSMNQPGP

[8] = Half-life in cynomolgus monkey at 0.5 mg/kg, iv; assay type: ADME, organism-based, Macaca fascicularis; design: dose 0.5 mg/kg, route intravenous; settings: in vivo
Method in brief: (§2)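 Fasted cynomolgus monkeys, n = 2 per route, given 0.5 mg/kg po or iv in 20% EtOH, 10% Cremophor EL, 15% PEG400, 15% HPCD, 0.02 mol/L HCl in water. Heparinized blood taken at 0.08–48 h (iv) or 0.50–48 h (po). Plasma stored at −80 °C, analyzed by LC-MS/MS. Parameters from noncompartmental analysis.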

KARPAS-299 [9] = experiment: Antitumor activity against human KARPAS299 xenografted in SCID mouse assessed as tumor growth inhibition at 20 mg/kg, po administered for 11 days after 8 days of tumor implantation; assay type: functional; settings: read-out: TGI
Method in brief: (§3)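 KARPAS-299 grown as sc tumors in SCID mice. Dosing started when tumors reached about 200 mm³, with four mice per group randomized. Vehicle or compound given by oral sonde once daily for 11 days; vehicle 10% DMSO, 10% Cremophor EL, 15% PEG400, 15% HPCD. Tumor volume taken as (L × W²)/2, measured twice weekly. TGI = [1 − (T − T₀)/(C − C₀)] × 100.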

[10] = Oral bioavailability in cynomolgus monkey at 0.5 mg/kg; assay type: ADME, organism-based, Macaca fascicularis; settings: in vivo; method in brief: as §2
KARPAS-299 [11] = experiment: Antitumor activity against human KARPAS299 xenografted in SCID mouse assessed as tumor growth inhibition at 2 mg/kg, po administered for 11 days after 8 days of tumor implantation; assay type: functional; settings: read-out: TGI; method in brief: as §3
Aurora kinase A = molecular target: T1, Aurora kinase A (Homo sapiens, UniProt O14965); experiment: Inhibition of Aurora-A activity by fluorescence polarization assay
T1 sequence (O14965 whole entry): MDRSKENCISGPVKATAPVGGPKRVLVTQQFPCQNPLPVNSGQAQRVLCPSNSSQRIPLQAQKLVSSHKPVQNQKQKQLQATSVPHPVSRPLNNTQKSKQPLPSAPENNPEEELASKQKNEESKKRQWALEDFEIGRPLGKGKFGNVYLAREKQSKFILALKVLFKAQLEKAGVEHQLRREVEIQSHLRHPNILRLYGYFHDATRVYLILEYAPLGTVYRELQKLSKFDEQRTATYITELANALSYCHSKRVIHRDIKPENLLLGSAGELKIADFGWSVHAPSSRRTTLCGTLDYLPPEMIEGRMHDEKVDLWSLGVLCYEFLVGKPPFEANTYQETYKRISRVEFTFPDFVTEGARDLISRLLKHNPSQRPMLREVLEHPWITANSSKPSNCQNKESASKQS

[12] = Total clearance in cynomolgus monkey at 0.5 mg/kg, iv; assay type: ADME, organism-based, Macaca fascicularis; design: dose 0.5 mg/kg, route intravenous; settings: in vivo; method in brief: as §2
[13] = Volume of distribution at steady state in cynomolgus monkey at 0.5 mg/kg, iv; assay type: ADME, organism-based, Macaca fascicularis; design: dose 0.5 mg/kg, route intravenous; settings: in vivo, read-out: Vdss; method in brief: as §2
[14] = molecular target: Insulin-like growth factor 1 receptor (Homo sapiens, UniProt P08069); experiment: Inhibition of IGF1R activity by TR-FRET assay
[15] = molecular target: RAF proto-oncogene serine/threonine-protein kinase (Homo sapiens, UniProt P04049); experiment: Inhibition of Raf-1 activity assessed as MEK1/2 phosphorylation
Method in brief: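 Raf-1 activity read as phosphorylation of MEK1/2, detected with europium-labelled anti-phospho-MEK1/2 (Ser217/221) antibody.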

Insulin receptor = Insulin receptor (Homo sapiens, UniProt P06213); experiment: Inhibition of INSR activity by TR-FRET assay
[16] = molecular target: Fibroblast growth factor receptor 2 (Homo sapiens, UniProt P21802); experiment: Inhibition of FGFR2 activity by TR-FRET assay
KARPAS-299 [17] = experiment: Antitumor activity against human KARPAS299 xenografted in po dosed SCID mouse assessed as decrease in tumor volume; assay type: functional, organism-based; method in brief: as §3
[18] = AUC in cynomolgus monkey at 0.5 mg/kg, po; assay type: ADME, organism-based, Macaca fascicularis; design: dose 0.5 mg/kg, route oral; settings: plasma; method in brief: as §2
[19] = molecular target: Protein kinase C alpha type (Homo sapiens, UniProt P17252); experiment: Inhibition of PKCA activity by fluorescence polarization assay
[20] = molecular target: Tyrosine-protein kinase ABL1 (Homo sapiens, UniProt P00519); experiment: Inhibition of ABL activity by TR-FRET assay
[21] = molecular target: Receptor tyrosine-protein kinase erbB-2 (Homo sapiens, UniProt P04626); experiment: Inhibition of HER2 activity by TR-FRET assay
[22] = Half-life in cynomolgus monkey at 0.5 mg/kg, po; assay type: ADME, organism-based, Macaca fascicularis; design: dose 0.5 mg/kg, route oral; settings: in vivo; method in brief: as §2
[23] = Cmax in cynomolgus monkey at 0.5 mg/kg, po; assay type: ADME, organism-based, Macaca fascicularis; design: dose 0.5 mg/kg, route oral; settings: in vivo; method in brief: as §2
[24] = molecular target: RAC-alpha serine/threonine-protein kinase (Homo sapiens, UniProt P31749); experiment: Inhibition of AKT1 activity by fluorescence polarization assay
RAC-alpha serine/threonine-protein kinase, sequence (P31749 whole entry): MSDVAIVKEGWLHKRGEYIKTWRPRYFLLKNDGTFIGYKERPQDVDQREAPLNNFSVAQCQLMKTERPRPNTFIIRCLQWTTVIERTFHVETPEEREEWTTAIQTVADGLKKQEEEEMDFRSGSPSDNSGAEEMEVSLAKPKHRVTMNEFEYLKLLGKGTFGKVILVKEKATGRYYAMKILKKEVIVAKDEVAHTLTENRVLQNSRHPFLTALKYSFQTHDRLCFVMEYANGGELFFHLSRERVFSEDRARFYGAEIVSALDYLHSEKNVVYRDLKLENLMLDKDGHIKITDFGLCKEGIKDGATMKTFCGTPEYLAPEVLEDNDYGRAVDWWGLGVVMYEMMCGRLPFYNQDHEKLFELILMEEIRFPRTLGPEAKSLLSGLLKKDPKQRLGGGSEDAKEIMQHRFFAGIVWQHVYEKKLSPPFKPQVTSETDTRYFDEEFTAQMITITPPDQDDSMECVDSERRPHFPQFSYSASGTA

KARPAS-299 [25] = experiment: Antitumor activity against human KARPAS299 xenografted in SCID mouse assessed as tumor growth inhibition at 6 mg/kg, po administered for 11 days after 8 days of tumor implantation; assay type: functional; settings: read-out: TGI; method in brief: as §3
[26] = molecular target: T2, Protein kinase C beta type (Homo sapiens, UniProt P05771); experiment: Inhibition of PKCb2 activity by fluorescence polarization assay
T2 sequence (P05771 whole entry): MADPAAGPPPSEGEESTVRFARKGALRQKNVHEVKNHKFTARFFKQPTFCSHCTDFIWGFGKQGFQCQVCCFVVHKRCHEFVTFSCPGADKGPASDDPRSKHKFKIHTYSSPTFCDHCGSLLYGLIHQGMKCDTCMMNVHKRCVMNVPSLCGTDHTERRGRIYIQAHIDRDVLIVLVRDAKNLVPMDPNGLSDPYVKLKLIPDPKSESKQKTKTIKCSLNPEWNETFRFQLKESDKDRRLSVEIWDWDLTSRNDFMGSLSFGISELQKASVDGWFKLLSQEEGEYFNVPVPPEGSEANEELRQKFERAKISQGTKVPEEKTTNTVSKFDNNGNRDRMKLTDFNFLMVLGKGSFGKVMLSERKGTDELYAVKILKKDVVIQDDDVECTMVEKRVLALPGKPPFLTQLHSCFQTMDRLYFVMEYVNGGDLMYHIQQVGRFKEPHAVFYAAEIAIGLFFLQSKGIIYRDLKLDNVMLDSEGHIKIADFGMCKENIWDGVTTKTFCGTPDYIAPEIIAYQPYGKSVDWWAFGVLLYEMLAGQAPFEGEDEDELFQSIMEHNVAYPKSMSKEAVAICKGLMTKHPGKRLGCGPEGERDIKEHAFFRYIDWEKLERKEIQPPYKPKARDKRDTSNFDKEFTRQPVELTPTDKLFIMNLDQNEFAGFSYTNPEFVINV

[27] = molecular target: T2, Protein kinase C beta type; experiment: Inhibition of PKCb1 activity by fluorescence polarization assay
[28] = molecular target: Proto-oncogene tyrosine-protein kinase Src (Homo sapiens, UniProt P12931); experiment: Inhibition of SRC activity by TR-FRET assay

Vascular endothelial growth factor receptor 2, sequence (P35968 whole entry): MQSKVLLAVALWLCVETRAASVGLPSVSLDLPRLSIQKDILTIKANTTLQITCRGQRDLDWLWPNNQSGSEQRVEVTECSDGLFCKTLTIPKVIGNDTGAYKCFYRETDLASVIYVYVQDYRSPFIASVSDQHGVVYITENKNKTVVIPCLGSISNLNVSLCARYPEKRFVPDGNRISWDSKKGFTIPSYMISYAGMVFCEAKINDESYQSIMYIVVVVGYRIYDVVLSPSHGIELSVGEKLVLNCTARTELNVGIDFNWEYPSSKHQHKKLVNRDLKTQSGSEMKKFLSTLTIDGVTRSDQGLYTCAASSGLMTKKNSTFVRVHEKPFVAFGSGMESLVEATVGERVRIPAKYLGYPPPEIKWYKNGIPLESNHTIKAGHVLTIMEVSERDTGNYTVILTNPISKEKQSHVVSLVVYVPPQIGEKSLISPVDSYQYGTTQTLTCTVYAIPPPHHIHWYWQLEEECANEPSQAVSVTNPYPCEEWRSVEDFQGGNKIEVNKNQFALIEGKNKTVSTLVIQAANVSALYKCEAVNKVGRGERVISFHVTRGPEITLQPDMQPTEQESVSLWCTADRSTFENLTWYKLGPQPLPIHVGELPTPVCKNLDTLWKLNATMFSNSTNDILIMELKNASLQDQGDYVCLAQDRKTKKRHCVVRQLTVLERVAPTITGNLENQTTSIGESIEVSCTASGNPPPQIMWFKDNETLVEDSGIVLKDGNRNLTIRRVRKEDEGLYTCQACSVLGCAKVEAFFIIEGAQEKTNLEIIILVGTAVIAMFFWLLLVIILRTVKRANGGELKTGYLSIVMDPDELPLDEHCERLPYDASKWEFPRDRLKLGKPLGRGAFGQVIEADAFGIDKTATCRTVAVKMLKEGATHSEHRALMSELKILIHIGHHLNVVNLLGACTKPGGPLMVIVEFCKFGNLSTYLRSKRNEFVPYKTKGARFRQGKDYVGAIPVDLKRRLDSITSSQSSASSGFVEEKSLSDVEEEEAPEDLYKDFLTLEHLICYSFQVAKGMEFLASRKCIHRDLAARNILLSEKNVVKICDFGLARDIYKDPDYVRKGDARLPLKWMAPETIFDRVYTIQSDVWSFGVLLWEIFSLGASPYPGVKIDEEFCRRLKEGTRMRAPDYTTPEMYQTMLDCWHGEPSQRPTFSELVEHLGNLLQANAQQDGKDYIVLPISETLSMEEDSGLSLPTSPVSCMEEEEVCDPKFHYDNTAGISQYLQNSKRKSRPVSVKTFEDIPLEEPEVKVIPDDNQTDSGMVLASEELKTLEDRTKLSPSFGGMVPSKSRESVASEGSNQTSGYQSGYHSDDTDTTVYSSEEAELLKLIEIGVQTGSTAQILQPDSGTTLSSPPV
Mast/stem cell growth factor receptor Kit, sequence (P10721 whole entry): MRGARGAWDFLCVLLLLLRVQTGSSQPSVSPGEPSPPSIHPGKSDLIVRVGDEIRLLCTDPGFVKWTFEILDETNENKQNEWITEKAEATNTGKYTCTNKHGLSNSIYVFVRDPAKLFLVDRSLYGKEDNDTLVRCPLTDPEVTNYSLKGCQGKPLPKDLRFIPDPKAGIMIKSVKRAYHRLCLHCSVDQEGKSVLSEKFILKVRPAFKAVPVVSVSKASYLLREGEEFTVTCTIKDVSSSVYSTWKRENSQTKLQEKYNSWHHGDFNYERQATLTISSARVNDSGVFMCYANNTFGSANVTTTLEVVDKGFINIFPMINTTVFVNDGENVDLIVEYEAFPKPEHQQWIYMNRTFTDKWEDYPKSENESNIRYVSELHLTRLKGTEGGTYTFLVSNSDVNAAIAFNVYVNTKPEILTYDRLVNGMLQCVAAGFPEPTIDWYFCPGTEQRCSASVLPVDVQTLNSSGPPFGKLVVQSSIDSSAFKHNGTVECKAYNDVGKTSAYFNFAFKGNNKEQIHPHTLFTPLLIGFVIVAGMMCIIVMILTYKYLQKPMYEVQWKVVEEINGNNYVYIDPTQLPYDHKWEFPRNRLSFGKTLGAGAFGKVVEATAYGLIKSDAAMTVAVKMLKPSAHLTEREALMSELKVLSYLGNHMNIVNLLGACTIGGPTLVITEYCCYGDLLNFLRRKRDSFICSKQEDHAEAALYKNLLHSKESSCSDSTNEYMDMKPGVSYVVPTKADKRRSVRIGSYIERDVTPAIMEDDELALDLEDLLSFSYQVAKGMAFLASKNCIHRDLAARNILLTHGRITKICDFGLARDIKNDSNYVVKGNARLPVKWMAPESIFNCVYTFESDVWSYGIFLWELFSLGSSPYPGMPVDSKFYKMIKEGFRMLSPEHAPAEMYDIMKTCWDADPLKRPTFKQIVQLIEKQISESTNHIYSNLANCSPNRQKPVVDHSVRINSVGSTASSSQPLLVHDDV

SMILES: CC(C)c1cc2c(cc1N1CCN(C3COC3)CC1)C(C)(C)c1[nH]c3cc(C#N)ccc3c1C2=O
IC50 [1]: > 5000 nM
IC50 [2]: > 5000 nM
microsomal CLint at 1 µM [3]: 17.4 µL/min/mg
IC50 (KARPAS-299 [4]): 118 nM
IC50 [7]: 66.4 nM
IC50 [5]: > 5000 nM
microsomal CLint at 1 µM [6]: 4.1 µL/min/mg

SMILES: CCCc1cc2c(cc1N1CCN(C3COC3)CC1)C(C)(C)c1[nH]c3cc(C#N)ccc3c1C2=O
IC50 [1]: > 5000 nM
IC50 [2]: > 5000 nM
microsomal CLint at 1 µM [3]: 19.4 µL/min/mg
IC50 (KARPAS-299 [4]): 25.3 nM
IC50 [7]: 15.1 nM
IC50 [5]: > 5000 nM
microsomal CLint at 1 µM [6]: 4.7 µL/min/mg

SMILES: CCc1cc2c(cc1N1CCN(C3COC3)CC1)C(C)(C)c1[nH]c3cc(C#N)ccc3c1C2=O
half-life [8]: 5.3 h
IC50 [1]: > 5000 nM
inhibition in vivo at 20 mg/kg (KARPAS-299 [9]): 119%
bioavailability [10]: 28.2%
inhibition in vivo at 2 mg/kg (KARPAS-299 [11]): 49%
IC50 [2]: > 5000 nM
IC50 (Aurora kinase A): > 50000 nM
microsomal CLint at 1 µM [3]: 17 µL/min/mg
clearance [12]: 0.73 mL/min/kg
Vd [13]: 0.296 L/kg
IC50 [14]: > 50000 nM
IC50 [15]: > 50000 nM
IC50 (Insulin receptor): 460 nM
IC50 [16]: > 50000 nM
Activity (KARPAS-299 [17]): Dose-dependent effect
AUC [18]: 3270 ng·h/mL
IC50 (KARPAS-299 [4]): 12.8 nM
IC50 [19]: > 50000 nM
IC50 [20]: > 50000 nM
IC50 [21]: > 50000 nM
half-life [22]: 6.25 h
Cmax [23]: 327 ng/mL
IC50 [5]: > 5000 nM
IC50 [24]: > 50000 nM
inhibition in vivo at 6 mg/kg (KARPAS-299 [25]): 103%
microsomal CLint at 1 µM [6]: 4.5 µL/min/mg
IC50 [26]: > 50000 nM
IC50 [27]: > 50000 nM
IC50 [28]: > 50000 nM

Other lines, results leading:

IC50 [1]: > 5000 nM
IC50 [2]: > 5000 nM
microsomal CLint at 1 µM [3]: 17.8 µL/min/mg
IC50 (KARPAS-299 [4]): 544 nM
IC50 [5]: > 5000 nM
microsomal CLint at 1 µM [6]: 44.7 µL/min/mg
SMILES: CC1(C)c2cc(N3CCN(C4COC4)CC3)c(CCC3CCCC3)cc2C(=O)c2c1[nH]c1cc(C#N)ccc21

IC50 [1]: 83.9 nM
IC50 [2]: 137 nM
IC50 [5]: > 5000 nM
SMILES: CC1(C)c2cc(N3CCN(C4COC4)CC3)ccc2C(=O)c2c1[nH]c1cc(C#N)ccc21

IC50 [1]: 2420 nM
IC50 [2]: 455 nM
microsomal CLint at 1 µM [3]: 18.9 µL/min/mg
IC50 [7]: 2.7 nM
IC50 [5]: > 5000 nM
microsomal CLint at 1 µM [6]: 2.1 µL/min/mg
SMILES: C#Cc1cc2c(cc1N1CCN(C3COC3)CC1)C(C)(C)c1[nH]c3cc(C#N)ccc3c1C2=O

IC50 [1]: 49.8 nM
IC50 [2]: 60.8 nM
microsomal CLint at 1 µM [3]: 22.6 µL/min/mg
IC50 (KARPAS-299 [4]): 14.8 nM
IC50 [7]: 10.6 nM
IC50 [5]: > 5000 nM
microsomal CLint at 1 µM [6]: 7 µL/min/mg
SMILES: Cc1cc2c(cc1N1CCN(C3COC3)CC1)C(C)(C)c1[nH]c3cc(C#N)ccc3c1C2=O
